Blank lines part the entries; values can stand above or below the compound they belong to.
Assays:
PANC-1 = experiment: Anti-proliferation in PANC-1 pancreatic cancer cells; type: cell-based; details: Homo sapiens, PANC-1, read-out: Cellular IC50s Pancreas PANC-1
URMC6 = experiment: Anti-proliferation in URMC6 renal cell carcinoma cells; type: cell-based; details: read-out: Cellular IC50s Kidney URMC6
TAK1 [1] = target: T1, TAK1 (Homo sapiens, UniProt O43318); experiment: Competitive pulldown of TAK1 with biotinylated probe 27 in H358 and H23 cells; type: cell-based; details: 6 h, washout, lysate + 1 μM 27; for blocking of labeling of TAK1 by 27: 10 μM compound; for effect on labeling of TAK1 by 27: 1 or 10 μM compound; for labeling of TAK1 by 27 after pre-treatment of cells: 1 μM compound
T1 sequence (O43318 1-606): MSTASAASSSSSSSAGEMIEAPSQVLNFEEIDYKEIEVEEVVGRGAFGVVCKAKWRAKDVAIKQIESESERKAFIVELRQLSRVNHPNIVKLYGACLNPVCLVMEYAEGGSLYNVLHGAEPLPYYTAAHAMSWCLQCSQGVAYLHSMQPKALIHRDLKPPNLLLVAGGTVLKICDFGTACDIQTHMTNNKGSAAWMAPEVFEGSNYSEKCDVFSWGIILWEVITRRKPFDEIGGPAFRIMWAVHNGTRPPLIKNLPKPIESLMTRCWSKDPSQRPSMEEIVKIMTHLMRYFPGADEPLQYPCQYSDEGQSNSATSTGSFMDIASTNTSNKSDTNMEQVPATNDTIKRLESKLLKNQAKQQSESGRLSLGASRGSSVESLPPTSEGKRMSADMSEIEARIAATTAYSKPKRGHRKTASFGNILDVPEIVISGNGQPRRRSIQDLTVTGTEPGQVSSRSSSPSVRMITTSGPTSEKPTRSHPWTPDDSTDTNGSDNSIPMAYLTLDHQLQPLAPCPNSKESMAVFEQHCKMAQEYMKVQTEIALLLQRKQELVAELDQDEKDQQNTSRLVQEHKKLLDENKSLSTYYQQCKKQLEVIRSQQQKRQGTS
How it was run: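 H358 and H23 NSCLC cells (KRAS G12C) were exposed to test compound at 1 or 10 μM for 6 h. Drug medium was removed, and cells were rinsed twice with cold PBS and lysed in MPER buffer. Lysates were incubated overnight at 4 °C with 1 μM biotinylated probe and pulled down on streptavidin beads. Recovered TAK1 was detected by immunoblotting.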

H23 cells = experiment: Anti-proliferation in H23 NSCLC cells; type: cell-based; details: 72 h, in words
How it was run: (§1)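 Cells seeded at 2000 cells/well and left 48 h before drug addition at varying doses. After 72 h incubation, viability was read by CellTiter-Glo luminescence. Growth-inhibition IC50 values were calculated from dose-response curves.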

H358 cells = experiment: Anti-proliferation in H358 NSCLC cells; type: cell-based; details: 72 h, in words
How it was run: as §1

[2] = test system: synovial fibroblasts from an RA patient (RA2159); experiment: Cytokine secretion by activated RA synovial fibroblasts; type: cell-based, human; details: TNFα, IL-1α or Poly(I:C) activation
How it was run: (§2)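 Primary human RA synovial fibroblasts (lot RA2159) were seeded at 1000 cells/well, grown ~24 h, then starved overnight and ~4 h in 0.1% BSA. Pooled supernatants (duplicates) were diluted 1:3 for 48-analyte Luminex measurement and iMLR modeling.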

TAK1 [3] = target: T1, TAK1; experiment: KiNativ live-cell profiling in SK-CO-1 cells; type: binding; details: 1 μM
MAP2K5 = target: T2, MAP2K5 (Homo sapiens, UniProt Q13163); experiment: KiNativ live-cell profiling in SK-CO-1 cells; type: binding; details: read-out: Inhibition (%) MAP2K5
T2 sequence (Q13163 1-448): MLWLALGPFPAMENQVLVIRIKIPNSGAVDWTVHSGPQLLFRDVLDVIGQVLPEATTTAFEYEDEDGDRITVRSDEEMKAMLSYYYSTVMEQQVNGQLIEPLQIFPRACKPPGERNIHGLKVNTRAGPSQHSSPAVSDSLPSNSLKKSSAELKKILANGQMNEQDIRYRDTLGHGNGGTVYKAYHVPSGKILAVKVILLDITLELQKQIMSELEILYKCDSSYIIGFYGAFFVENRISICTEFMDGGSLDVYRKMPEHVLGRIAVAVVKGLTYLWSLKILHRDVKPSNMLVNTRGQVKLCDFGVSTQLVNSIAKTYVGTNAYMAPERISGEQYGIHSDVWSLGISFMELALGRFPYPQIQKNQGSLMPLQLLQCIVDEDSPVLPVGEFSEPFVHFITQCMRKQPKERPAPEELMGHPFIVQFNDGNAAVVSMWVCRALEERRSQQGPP

ARAF = target: T3, ARAF (Homo sapiens, UniProt P10398); experiment: KiNativ live-cell profiling in SK-CO-1 cells; type: binding; details: read-out: Inhibition (%) ARAF
T3 sequence (P10398 1-606): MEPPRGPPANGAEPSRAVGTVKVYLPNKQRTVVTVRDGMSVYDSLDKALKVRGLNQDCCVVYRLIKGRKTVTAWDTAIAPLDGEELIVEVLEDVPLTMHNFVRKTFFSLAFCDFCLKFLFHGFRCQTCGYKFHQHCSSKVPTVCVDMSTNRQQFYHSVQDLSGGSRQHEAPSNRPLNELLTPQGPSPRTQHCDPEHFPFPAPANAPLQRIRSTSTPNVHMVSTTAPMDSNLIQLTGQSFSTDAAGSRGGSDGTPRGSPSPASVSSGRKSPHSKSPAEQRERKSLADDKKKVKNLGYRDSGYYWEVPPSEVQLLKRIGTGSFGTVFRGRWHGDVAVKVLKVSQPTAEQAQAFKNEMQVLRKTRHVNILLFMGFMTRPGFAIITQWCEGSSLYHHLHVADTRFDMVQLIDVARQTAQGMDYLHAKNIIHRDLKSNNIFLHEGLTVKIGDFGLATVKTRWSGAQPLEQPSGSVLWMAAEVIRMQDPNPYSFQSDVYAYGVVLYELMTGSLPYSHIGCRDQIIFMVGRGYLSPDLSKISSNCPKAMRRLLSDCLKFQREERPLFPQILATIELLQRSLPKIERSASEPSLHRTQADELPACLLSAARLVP

MAP2K6 = target: T4, MAP2K6 (Homo sapiens, UniProt P52564); experiment: KiNativ live-cell profiling in SK-CO-1 cells; type: binding; details: read-out: Inhibition (%) MAP2K6
T4 sequence (P52564 1-334): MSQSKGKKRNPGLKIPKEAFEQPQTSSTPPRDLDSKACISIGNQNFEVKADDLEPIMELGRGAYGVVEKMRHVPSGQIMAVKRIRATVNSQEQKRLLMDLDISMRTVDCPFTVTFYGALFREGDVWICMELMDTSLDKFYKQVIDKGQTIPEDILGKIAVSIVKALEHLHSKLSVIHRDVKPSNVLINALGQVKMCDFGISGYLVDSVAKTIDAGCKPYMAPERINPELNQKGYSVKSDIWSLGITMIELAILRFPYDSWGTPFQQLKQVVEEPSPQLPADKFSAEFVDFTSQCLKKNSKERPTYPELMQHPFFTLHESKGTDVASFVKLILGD

panel of 456 kinases = experiment: KinomeScan ATP-site competition binding panel; details: 1 and 10 μM
[4] = test system: synovial fibroblasts from an RA patient (RA2159); details: TNFα but not IL-1α or Poly(I:C) ref 24; cited from earlier work
SW156 = experiment: Anti-proliferation in SW156 renal cell carcinoma cells; type: cell-based; details: read-out: Cellular IC50s Kidney SW156
ZAP70 = target: T5, ZAP70 (Homo sapiens, UniProt P43403); experiment: KiNativ live-cell profiling in SK-CO-1 cells; type: binding; details: read-out: Inhibition (%) ZAP70
T5 sequence (P43403 1-619): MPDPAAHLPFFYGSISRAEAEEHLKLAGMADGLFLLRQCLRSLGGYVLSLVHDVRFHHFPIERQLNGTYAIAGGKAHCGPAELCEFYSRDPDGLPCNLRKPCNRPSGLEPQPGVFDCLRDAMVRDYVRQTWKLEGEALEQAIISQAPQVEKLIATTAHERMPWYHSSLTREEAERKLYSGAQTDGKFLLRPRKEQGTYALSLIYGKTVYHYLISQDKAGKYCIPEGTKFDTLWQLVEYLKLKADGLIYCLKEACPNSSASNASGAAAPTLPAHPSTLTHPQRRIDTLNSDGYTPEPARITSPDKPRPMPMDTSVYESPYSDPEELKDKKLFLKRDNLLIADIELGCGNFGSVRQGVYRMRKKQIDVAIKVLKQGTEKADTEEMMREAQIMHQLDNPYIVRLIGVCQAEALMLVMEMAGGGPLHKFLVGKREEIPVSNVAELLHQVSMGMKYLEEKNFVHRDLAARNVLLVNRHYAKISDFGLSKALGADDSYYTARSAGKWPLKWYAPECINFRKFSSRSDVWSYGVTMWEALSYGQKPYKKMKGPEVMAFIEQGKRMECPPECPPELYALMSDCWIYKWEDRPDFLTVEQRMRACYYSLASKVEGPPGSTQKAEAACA

[5] = test system: synovial fibroblasts from an RA patient (RA2159); experiment: FGF-basic secretion by TNFα-activated RA synovial fibroblasts; type: cell-based, human; details: TNFα-activated SF
How it was run: as §2

[6] = test system: SW620, SK-CO-1, PANC-1, AsPc-1, SW156, URMC6; experiment: Anti-proliferation across six colon, pancreas and kidney cancer lines; type: cell-based; details: read-out: IC50 values against all lines except PANC-1
KRAS^G12D Ba/F3 cells = experiment: Anti-proliferation in KRAS^G12D Ba/F3 cells; type: cell-based; details: 2 vs 8, 25 vs 26

Compound: CC(C)Nc1cc(-c2c[nH]c(C(=O)N[C@H](CO)c3cccc(Cl)c3)c2)c(Cl)cn1 [BVD]
IC50 (PANC-1): > 100 µM | IC50 (URMC6): > 100 µM

Compound: C=CC(=O)Nc1ccccc1Oc1nc(Nc2cnn(C(F)F)c2)ncc1Cl [Compound 23]
blocking of labeling of TAK1 by 27 (TAK1 [1]): only partially blocked labeling of TAK1

Compound: CCN1CCN(Cc2ccc(NC(=O)c3ccc(C)c(Oc4ccnc5[nH]ccc45)c3)cc2C(F)(F)F)CC1 [NG25, reference compound]
effect on labeling of TAK1 by 27 (TAK1 [1]): inhibited TAK1 in an irreversible manner | anti-proliferative effect, H23 (H23 cells): insufficient to block proliferation at concentrations lower than 5 μM | anti-proliferative effect, H358 (H358 cells): insufficient to block proliferation at concentrations lower than 5 μM | normalization of induced cytokine secretion ([2]; 3 μM): normalized cytokine secretion

Compound: COc1cc(O)c2c(c1)/C=C/C[C@H](O)[C@H](O)C(=O)/C=C\C[C@H](C)OC2=O [Compound 5Z7, 5Z-7-oxozeaenol, reference compound]
labeling of TAK1 by 27 after pre-treatment of cells (TAK1 [1]): did not label TAK1 | normalization of induced cytokine secretion ([2]; 0.6 μM): fully normalizing induced cytokine secretion | KinomeScan inhibition score (panel of 456 kinases): strong inhibition score against many kinases other than TAK1 | secretion of FGF-basic in SF activated by TNFα [4]: elevated secretion of fibroblast growth factor-basic

Compound: CCC(=O)Nc1ccccc1Oc1nc(Nc2cnn(CCOC)c2)ncc1Cl [Compound 26]
IC50 (PANC-1): > 100 µM | IC50 (SW156): > 100 µM | effect on labeling of TAK1 by 27 (TAK1 [1]): did not have a measurable effect | normalization of induced cytokine secretion ([2]; 3 μM): virtually inactive

Compound: Cn1cnc2c(F)c(Nc3ccc(Br)cc3Cl)c(C(=O)NOCCO)cc21 [AZD]
IC50 (PANC-1): > 100 µM | IC50 (SW156): > 100 µM | IC50 (URMC6): > 100 µM

More lines, main results first:

blocking of labeling of TAK1 by 27 (TAK1 [1]): only partially blocked labeling of TAK1
Compound: CN1CCN(c2ccc(Nc3ncc(Cl)c(Nc4ccccc4NC(=O)CCl)n3)cc2)CC1 [Compound 10]
anti-proliferative effect, H23 (H23 cells): potent against both lines at very low concentrations | anti-proliferative effect, H358 (H358 cells): potent against both lines at very low concentrations

effect on labeling of TAK1 by 27 (TAK1 [1]): did not have a measurable effect
Compound: CCC(=O)Nc1ccccc1Oc1nc(Nc2ccc(N3CCN(C)CC3)cc2)ncc1Cl [Compound 8]
normalization of induced cytokine secretion ([2]; 3 μM): virtually inactive

binding to TAK1 in KiNativ assay (TAK1 [3]): could not detect binding to TAK1 | inhibition at 1 µM (MAP2K5): -59.6% | inhibition at 1 µM (ARAF): -15.8% | inhibition at 1 µM (MAP2K6): -21.6% | blocking of labeling of TAK1 by 27 (TAK1 [1]): only partially blocked labeling of TAK1
Compound: C=CC(=O)Nc1ccccc1Oc1nc(Nc2cnn(CCOC)c2)ncc1Cl [Compound 25]
normalization of induced cytokine secretion ([2]; 3 μM): normalized cytokine secretion

effect on labeling of TAK1 by 27 (TAK1 [1]): did not have a measurable effect
Compound: CCC(=O)Nc1ccccc1Nc1nc(Nc2ccc(N3CCN(C)CC3)cc2)ncc1Cl [Compound 9]

blocking of labeling of TAK1 by 27 (TAK1 [1]): only partially blocked labeling of TAK1
Compound: C=CC(=O)Oc1ccccc1Nc1nc(Nc2cccc(N3CCOCC3)c2)ncc1Cl [Compound 20]

inhibition at 1 µM (ZAP70): -26.6% | inhibition at 1 µM (MAP2K6): -43.1% | labeling of TAK1 by 27 after pre-treatment of cells (TAK1 [1]): did not label TAK1 | potentiation of FGF-basic secretion induced by TNFα [5]: potentiated FGF-basic secretion | IC50 [6]: 0.029 to 0.083 µM
Compound: C=CC(=O)Nc1ccccc1Nc1nc(Nc2ccc(N3CCN(C)CC3)cc2)ncc1Cl [Compound 5]
anti-proliferative effect, H23 (H23 cells): potent against both lines at very low concentrations | anti-proliferative effect, H358 (H358 cells): potent against both lines at very low concentrations | normalization of induced cytokine secretion ([2]; 0.6 μM): fully normalizing induced cytokine secretion

blocking of labeling of TAK1 by 27 (TAK1 [1]): only partially blocked labeling of TAK1 | potentiation of FGF-basic secretion induced by TNFα [5]: potentiated FGF-basic secretion
Compound: C=CC(=O)Nc1ccccc1Oc1nc(Nc2ccc(N3CCN(C)CC3)cc2)ncc1Cl [Compound 2]
fold more potent than non-covalent counterpart against KRAS^G12D Ba/F3 cells (KRAS^G12D Ba/F3 cells): approximately 6 fold | anti-proliferative effect, H23 (H23 cells): potent against both lines at very low concentrations | anti-proliferative effect, H358 (H358 cells): potent against both lines at very low concentrations | normalization of induced cytokine secretion ([2]; 3 μM): normalized cytokine secretion

Reference: publication PMC5484535 (Bioorganic & medicinal chemistry, 2016)
